Measured values reported in ChEMBL document CHEMBL1132342, “Novel hypotensive agents from Verbesina caracasana. 6. Synthesis and pharmacology of caracasandiamide” (1999).
Several values for one entry are separate records, joined by “and”; a condition that tells them apart may be missing. Equal entries are not always repeated.

Assays:
Rattus norvegicus [1] = assay: Change in diastolic blood pressure after iv administration of 100 ug/Kg in anesthetized rats; type: functional, Artery
Outline: (§1)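 Adult male Wistar rats under ip ethylurethane (10% w/v in saline, 1 mL/kg) with tracheal cannula and spontaneous breathing, kept at 37 °C. Arterial BP was recorded by femoral artery catheter; compound in saline (50 µL) was given via femoral vein at 50–3200 µg/kg, ratio 2.0. Peak change is given as mean ± SE, n = 12 (n = 7 at 3200 µg/kg).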

Rattus norvegicus [2] = assay: Change in systolic blood pressure after iv administration of 1600 ug/Kg compound (treatment with papaverine(1 mg/Kg/min, iv)in anesthetized rats; type: functional, Artery
Outline: (§2)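 Urethane-anesthetized male Wistar rats, 6 per group, received iv doses of 200-1600 µg/kg (ratio 2.0) given alone or under a pretreatment. Pretreatments were continuous iv papaverine infusion (1 mg/kg/min), reserpine 5 mg/kg/day ip for 2 days, or hexamethonium 5 mg/kg iv. Peak changes in femoral arterial BP and HR were recorded; values are mean ± SE.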

Rattus norvegicus [3] = assay: Change in respiratory frequency after iv administration of 200 ug/Kg in anesthetized rats; type: functional
Outline: (§3)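 Male Wistar rats (299 ± 3 g) were anesthetized with ethylurethane ip, tracheally cannulated and breathing spontaneously, at 37 °C, and stabilized for 60 min. Doses of 50-3200 µg/kg (ratio 2.0) in saline were injected by femoral vein, 50 µL each. Recordings: femoral arterial BP, electromagnetic abdominal-aortic flow, SV from integrated pulsatile flow, polygraphic RF. Peak changes, mean ± SE, n = 12 (n = 7 at 3200).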

Rattus norvegicus [4] = assay: Change in heart rate after iv administration of 4.12 uM/Kg in anesthetized rats; type: functional
Rattus norvegicus [5] = assay: Change in diastolic blood pressure after iv administration of 400 ug/Kg compound (treatment with hexamethonium (5 mg/Kg, iv)in anesthetized rats; type: functional, Artery
Outline: (§4)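 In anesthetized male Wistar rats, responses to iv compound (200–1600 µg/kg, ratio 2.0) were measured alone and under three pretreatments: continuous iv papaverine infusion (1 mg/kg/min), ip reserpine (5 mg/kg/day for 2 days), or iv hexamethonium (5 mg/kg). Peak changes are given as mean ± SE, n = 6 per group; p < 0.05 versus control.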

Rattus norvegicus [6] = assay: Change in heart rate after iv administration of 1600 ug/Kg in anesthetized rats; type: functional; outline: as §1
Rattus norvegicus [7] = assay: Change in diastolic blood pressure after iv administration of 4.12 uM/Kg in anesthetized rats; type: functional, Artery
Rattus norvegicus [8] = assay: Change in heart rate after iv administration of 400 ug/kg compound (treatment with hexamethonium (5 mg/kg, iv))in anesthetized rats; type: functional; outline: as §2
Rattus norvegicus [9] = assay: Change in respiratory frequency after iv administration of 50 ug/Kg in anesthetized rats; type: functional; outline: as §3
Rattus norvegicus [10] = assay: Maximum rate of rise of the left ventricular isovolumetric pressure was measured after iv administration of 50 ug/Kg in anesthetized rats; type: functional, Heart left ventricle
Outline: (§5)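 Urethane-anesthetized (10% w/v, […] ip in saline) adult male Wistar rats, trachea cannulated, breathing spontaneously, 37 °C. Femoral artery catheter for blood pressure, femoral vein for dosing. Sequential iv doses 50–3200 µg/kg (ratio 2.0) in saline, each given after parameters returned to baseline. Peak changes recorded; means ± SE, n = 12 (n = 7 at 3200 µg/kg).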

Rattus norvegicus [11] = assay: Change in stroke volume after iv administration of 200 ug/Kg in anesthetized rats; type: functional; outline: as §3
Rattus norvegicus [12] = assay: Maximum rate of rise of the left ventricular isovolumetric pressure was measured after iv administration of 200 ug/Kg in anesthetized rats; type: functional, Heart left ventricle; outline: as §5
Rattus norvegicus [13] = assay: Change in systolic blood pressure after iv administration of 4.12 uM/Kg in anesthetized rats; type: functional, Artery
Outline: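 Doses were 4.12 µM/kg (two agents), guanethidine 25, clonidine 0.108, hexamethonium 12, reserpine 8, papaverine 5 and histamine […]. Peak changes in systolic BP or HR were recorded.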

Rattus norvegicus [14] = assay: Change in heart rate after iv administration of 1600 ug/Kg in the presence of noradrenaline (agonist) in anesthetized rats; type: functional
Outline: (§6)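 Urethane-anesthetized male Wistar rats (16 rats, two equal groups) received 400 or 1600 µg/kg compound iv. Cardiovascular responses to iv agonist boluses (noradrenaline 1 µg/kg, acetylcholine 2.50 µg/kg, adrenaline, isoprenaline) were measured before and after compound dosing. Peak responses are given as mean ± SE; p < 0.05 versus control mean.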

Rattus norvegicus [15] = assay: Change in heart rate after iv administration of 800 ug/Kg in anesthetized rats; type: functional; outline: as §3
Rattus norvegicus [16] = assay: Change in heart rate after iv administration of 3200 ug/Kg in anesthetized rats; type: functional; outline: as §1
Rattus norvegicus [17] = assay: Maximum rate of rise of the left ventricular isovolumetric pressure was measured after iv administration of 3200 ug/Kg in anesthetized rats; type: functional, Heart left ventricle; outline: as §5
Rattus norvegicus [18] = assay: Change in mean aortic flow after iv administration of 100 ug/Kg in anesthetized rats; type: functional; outline: as §3
Rattus norvegicus [19] = assay: Change in systolic blood pressure after iv administration of 400 ug/Kg in the presence of noradrenaline (agonist) in anesthetized rats; type: functional, Artery
Outline: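 Anesthetized male Wistar rats, two groups of 8, received 400 or 1600 µg/kg iv. Before and after this dose, iv agonist challenges were given: noradrenaline 1 µg/kg, adrenaline, acetylcholine 2.50 µg/kg, or isoprenaline. Systolic/diastolic BP, heart rate and dP/dt responses were recorded before (control) and after dosing; significance was set at p < 0.05 versus control.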

Rattus norvegicus [20] = assay: Change in systolic blood pressure after iv administration of 400 ug/Kg in anesthetized rats; type: functional, Artery; outline: as §5
Rattus norvegicus [21] = assay: Change in systolic blood pressure after iv administration of 800 ug/Kg in anesthetized rats; type: functional, Artery; outline: as §5
Rattus norvegicus [22] = assay: Maximum rate of rise of the left ventricular isovolumetric pressure was measured after iv administration of 800 ug/Kg compound (treatment with papaverine(1 mg/Kg/min, iv)in anesthetized rats; type: functional, Heart left ventricle
Outline: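 Anesthetized rats, n = 6 per group, received iv doses of 200–1600 µg/kg (ratio 2.0) either alone (control) or under pretreatment: continuous iv papaverine infusion 1 mg/kg/min, reserpine 5 mg/kg/day ip for 2 days, or hexamethonium 5 mg/kg iv. Peak changes in BP, heart rate and dP/dt recorded; means ± SE, p < 0.05 versus control.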

Rattus norvegicus [23] = assay: Change in diastolic blood pressure after iv administration of 800 ug/Kg compound (treatment with papaverine(1 mg/Kg/min, iv)in anesthetized rats; type: functional, Artery; outline: as §4
Rattus norvegicus [24] = assay: Change in systolic blood pressure after iv administration of 3200 ug/Kg in anesthetized rats; type: functional, Artery; outline: as §3
Rattus norvegicus [25] = assay: Change in diastolic blood pressure after iv administration of 400 ug/Kg in the presence of isoprenaline (agonist) in anesthetized rats; type: functional, Artery; outline: as §6
Rattus norvegicus [26] = assay: Change in diastolic blood pressure after iv administration of 50 ug/Kg in anesthetized rats; type: functional, Artery; outline: as §1

With `COc1ccc(C2C(c3ccc(OC)c(OC)c3)[C@H](C(=O)NCCCC/N=C(\N)NCC=C(C)C)[C@@H]2C(=O)NCCCC/N=C(\N)NCC=C(C)C)cc1OC` (some centres undefined) [CARACASANDIAMIDE] the BP (Rattus norvegicus [1]) was 10 mmHg, the “Change in BP” value (Rattus norvegicus [1]) was 13% and the BP (Rattus norvegicus [2]) was -33 mmHg. The “Change in respiratory frequency” value (Rattus norvegicus [3]) was 9 beats min-1 and 9%, the Heart rate (Rattus norvegicus [4]) was -35 beats min-1 and the BP (Rattus norvegicus [5]) was -45 mmHg. For the same molecule, the “Change in heart rate” value (Rattus norvegicus [6]) was -8%, the Heart rate (Rattus norvegicus [6]) was -30 beats min-1 and the BP (Rattus norvegicus [7]) was -47 mmHg. For the same molecule, the Heart rate (Rattus norvegicus [8]) was -46 beats min-1, the “Change in respiratory frequency” value (Rattus norvegicus [9]) was 5 beats min-1 and 5% and the “Change in dP/dt” value (Rattus norvegicus [10]) was 17%. For the same molecule, the dP/dt (Rattus norvegicus [10]) was 1070 mmHg s-1, the “Change in stroke volume” value (Rattus norvegicus [11]) was 11% and the Stroke volume (Rattus norvegicus [11]) was 23 µL. The “Change in dP/dt” value (Rattus norvegicus [12]) was 22%, the dP/dt (Rattus norvegicus [12]) was 1369 mmHg s-1 and the BP (Rattus norvegicus [13]) was -43 mmHg. The Heart rate (Rattus norvegicus [14]) was 13 beats min-1, the “Change in heart rate” value (Rattus norvegicus [15]) was -4% and the Heart rate (Rattus norvegicus [15]) was -16 beats min-1. For the same molecule, the “Change in heart rate” value (Rattus norvegicus [16]) was -11%, the Heart rate (Rattus norvegicus [16]) was -41 beats min-1 and the “Change in dP/dt” value (Rattus norvegicus [17]) was 77%. For the same molecule, the dP/dt (Rattus norvegicus [17]) was 4708 mmHg s-1, the “Change in mean aortic flow” value (Rattus norvegicus [18]) was 15% and the Mean aortic flow (Rattus norvegicus [18]) was 11 mL/min. For the same molecule, the BP (Rattus norvegicus [19]) was 31 mmHg, the BP (Rattus norvegicus [20]) was -20 mmHg and the “Change in BP” value (Rattus norvegicus [20]) was -19%. For the same molecule, the BP (Rattus norvegicus [21]) was -30 mmHg, the “Change in BP” value (Rattus norvegicus [21]) was -29% and the dP/dt (Rattus norvegicus [22]) was 2967 mmHg s-1. For the same molecule, the BP (Rattus norvegicus [23]) was -16 mmHg, the BP (Rattus norvegicus [24]) was -48 mmHg and the “Change in BP” value (Rattus norvegicus [24]) was -46%. The BP (Rattus norvegicus [25]) was -49 mmHg, the BP (Rattus norvegicus [26]) was 10 mmHg and the “Change in BP” value (Rattus norvegicus [26]) was 13%.
